The source of these data is ChEMBL document CHEMBL1145118, “Metabolites of febrifugine and its synthetic analogue by mouse liver S9 and their antimalarial activity against Plasmodium malaria parasite” (J Med Chem, 2003).

One experiment concerns FM3A. The experiment can be described thus: Cytotoxicity against FM3A mouse mammary cells. The format is functional, cell-based.
A short description of experiment [1]: Selectivity ratio between cytotoxicity to antimalarial activity was determined. The format is functional.
The next experiment has as its system Plasmodium falciparum. The experiment in a line: In vitro antimalarial activity against Plasmodium falciparum FCR3. The format is functional, organism-based.
Experiment [2] has as its system Plasmodium berghei. The experiment in a line: (§1) In vivo effective dose for antimalarial activity by intraperitoneal dose. In kind it is functional. As to conditions: ip. The method, boiled down:
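P. berghei-infected mice, five per group. Test agents were prepared at various concentrations in distilled water or olive oil and given intraperitoneally once daily on days 0–3. Parasitemia was measured on day 4, the day after the last dose, and effective doses were derived by a previously reported protocol.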

The test system of experiment [3] is Plasmodium berghei. Described as §1. In kind it is functional. As to conditions: ip. The gist of the method:
(§2)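 Mice infected with P. berghei were dosed intraperitoneally or orally, in groups of five, once daily on days 0–3. Compounds were given at various concentrations in distilled water or olive oil. Parasitemia was measured on day 4, the day after the last dose. ED50 and ED90 were derived by a previously reported protocol.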
This is another data set of the same source.

The test system of experiment [4] is Plasmodium berghei. The experiment in a line: In vivo effective dose for antimalarial activity by peroral dose. The format is functional. The note with it: po. The gist of the method: as §2
The subject of experiment [5] is Plasmodium berghei. The experiment can be described thus: In vivo antimalarial activity at >100mg/kg intraperitoneal dose. In kind it is functional.

Molecules are shown by their SMILES. Where only a bound is given, the exact number is not on record here.

One may read the EC50 as the concentration that produces a half-maximal response. For the compound `O=c1c2ccccc2ncn1CC1(O)C[C@@H]2NCC[C@H](O)[C@@H]2O1` (stereo not given in full), the EC50 in the experiment with FM3A is 250 nM; with Plasmodium falciparum, 150 nM. The Ratio in experiment [1] was found to be 167.

What is called ED50 is the dose at which the effect has come halfway, by size or by number of responders. The low end stands for greater potency, the high end for weaker potency. In the case of `O=C(C[C@@H]1NCCC[C@H]1O)Cn1cnc2ccccc2c1=O` (single isomer, unassigned) [FEBRIFUGINE], it took a dose of 0.3 mg/kg to reach the 50% effect level with Plasmodium berghei [2] (ED50). In the experiment on Plasmodium berghei [3], this compound registered an ED90 of 1.5 mg/kg. The Ratio in experiment [1] amounted to 243.

Take `O=C(C[C@H]1NCCC[C@@H]1O)Cn1c(=O)[nH]c2ccccc2c1=O`: the EC50 was above 85000 nM in the experiment on FM3A and 6600 nM with Plasmodium falciparum. Moreover, the Ratio in experiment [1] was above 13.

As to `O=C(C[C@H]1NC(=O)CC[C@@H]1O)Cn1cnc2ccccc2c1=O`, the EC50 in the experiment on FM3A and with Plasmodium falciparum was above 52000 nM each time.

Take `CCN(CC)CCCC(C)Nc1ccnc2cc(Cl)ccc12` (stereo not given) [CHLOROQUINE]: the values for the ED50 with Plasmodium berghei [4] and in the experiment with Plasmodium berghei [2] were 32 mg/kg and 5.4 mg/kg, respectively. Further, the ED90 in the experiment on Plasmodium berghei [4] came out at 89 mg/kg; in the experiment with Plasmodium berghei [3], 13 mg/kg.

In the case of `O=c1c2cc(O)ccc2ncn1CC1(O)C[C@@H]2NCCC[C@@H]2O1` (stereo not given in full), in the experiment with Plasmodium berghei [2], the 50% effect level (ED50) was put at a dose of 6 mg/kg. The compound also registered an ED90 in the experiment with Plasmodium berghei [3] of 37 mg/kg. For the same compound, the results for the EC50 with FM3A and in the experiment with Plasmodium falciparum were 29000 nM and 0.27 nM, respectively. Also, the Ratio in experiment [1] worked out at 10741.

With `CC1(C)[C@@H](n2cnc3ccccc3c2=O)C(=O)C[C@@H]2[C@@H](O)CCCN21`, the 50% effect level in the experiment with Plasmodium berghei [2] (ED50) was put at a dose of 2.5 mg/kg. The compound further returned an ED90 with Plasmodium berghei [3] of 6.6 mg/kg. The Ratio in experiment [1] was found to be 238.

As for `O=C(C[C@H]1NCCC[C@@H]1O)Cn1cnc2ccc(O)cc2c1=O`, the values for the ED50 in the experiment on Plasmodium berghei [4] and in the experiment on Plasmodium berghei [2] were 15 mg/kg and 0.6 mg/kg, respectively. The results for the ED90 in the experiment with Plasmodium berghei [4] and in the experiment on Plasmodium berghei [3] were 27 mg/kg and 5.2 mg/kg, respectively. Further, the figures for the EC50 in the experiment with FM3A and with Plasmodium falciparum were 270 nM and 2.2 nM, respectively. Further, the Ratio in experiment [1] stood at 123.

For the compound `C[C@@H]1CC[C@H]2[C@@H](C)C(=O)O[C@@H]3O[C@@]4(C)CC[C@@H]1[C@]32OO4` [ARTEMISININ], the figures for the ED50 in the experiment on Plasmodium berghei [4] and in the experiment on Plasmodium berghei [2] were 3 mg/kg and 2 mg/kg, respectively. Further, the ED90 with Plasmodium berghei [4] was found to be 8 mg/kg; with Plasmodium berghei [3] it was 3.3 mg/kg. In addition, in experiment [1], the Ratio is listed as 1000.

One may read the Inhibition as the change of the read-out against control, counted positive when it falls. Higher therefore signals a response far below the control. As to `O=c1c2ccccc2ncn1CC1(O)C[C@@H]2NCCC[C@@H]2O1` (stereo not given in full) [ISOFEBRIFUGINE], the median effective dose (ED50) with Plasmodium berghei [2] came to 79 mg/kg. The Ratio in experiment [1] amounted to 53. In the experiment with Plasmodium berghei [5], this compound yielded an Inhibition of 70%.

`O=C(C[C@H]1NCC[C@H](O)[C@@H]1O)Cn1cnc2ccccc2c1=O`: the ED50 in the experiment with Plasmodium berghei [4] is 8 mg/kg; with Plasmodium berghei [2], 2.4 mg/kg. For the same compound, the figures for the ED90 with Plasmodium berghei [4] and in the experiment with Plasmodium berghei [3] were 23 mg/kg and 8.3 mg/kg, respectively. The EC50 was found to be 36000 nM in the experiment with FM3A and 22 nM in the experiment with Plasmodium falciparum. Besides, the Ratio in experiment [1] worked out at 1636.
